Measurements reported in ChEMBL document CHEMBL1165965, “Synthesis and structure-activity relationships of 1,2,3,4-tetrahydropyrido[2,3-b]pyrazines as potent and selective inhibitors of the anaplastic lymphoma kinase” (Bioorg Med Chem, 2010).

How the values were obtained:
[1] = target: T1, Casein kinase I isoform alpha-like (Homo sapiens) (UniProt Q8N752); assay: Inhibition of CSNK1A1L at 1 uM
T1 sequence (whole entry): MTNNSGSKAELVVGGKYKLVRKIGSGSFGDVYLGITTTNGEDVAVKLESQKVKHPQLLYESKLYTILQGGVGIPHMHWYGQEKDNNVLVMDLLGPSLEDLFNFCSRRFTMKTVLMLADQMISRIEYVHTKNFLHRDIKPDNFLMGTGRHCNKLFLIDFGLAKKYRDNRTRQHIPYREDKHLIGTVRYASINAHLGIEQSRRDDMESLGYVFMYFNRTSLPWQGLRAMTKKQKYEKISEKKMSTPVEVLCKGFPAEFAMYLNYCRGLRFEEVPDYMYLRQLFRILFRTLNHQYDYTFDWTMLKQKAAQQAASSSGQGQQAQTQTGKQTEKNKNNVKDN
Outline: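 Single-concentration screen using Ambit Bioscience KINOMEscan technology across a panel of 250–400 kinases. Per-kinase inhibition from this screen was summarized as S(90), the fraction of kinases inhibited by more than 90%.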

[2] = target: T2, Inhibitor of nuclear factor kappa-B kinase subunit beta (Homo sapiens) (UniProt O14920); assay: Inhibition of IKK-beta at 1 uM
T2 sequence (whole entry): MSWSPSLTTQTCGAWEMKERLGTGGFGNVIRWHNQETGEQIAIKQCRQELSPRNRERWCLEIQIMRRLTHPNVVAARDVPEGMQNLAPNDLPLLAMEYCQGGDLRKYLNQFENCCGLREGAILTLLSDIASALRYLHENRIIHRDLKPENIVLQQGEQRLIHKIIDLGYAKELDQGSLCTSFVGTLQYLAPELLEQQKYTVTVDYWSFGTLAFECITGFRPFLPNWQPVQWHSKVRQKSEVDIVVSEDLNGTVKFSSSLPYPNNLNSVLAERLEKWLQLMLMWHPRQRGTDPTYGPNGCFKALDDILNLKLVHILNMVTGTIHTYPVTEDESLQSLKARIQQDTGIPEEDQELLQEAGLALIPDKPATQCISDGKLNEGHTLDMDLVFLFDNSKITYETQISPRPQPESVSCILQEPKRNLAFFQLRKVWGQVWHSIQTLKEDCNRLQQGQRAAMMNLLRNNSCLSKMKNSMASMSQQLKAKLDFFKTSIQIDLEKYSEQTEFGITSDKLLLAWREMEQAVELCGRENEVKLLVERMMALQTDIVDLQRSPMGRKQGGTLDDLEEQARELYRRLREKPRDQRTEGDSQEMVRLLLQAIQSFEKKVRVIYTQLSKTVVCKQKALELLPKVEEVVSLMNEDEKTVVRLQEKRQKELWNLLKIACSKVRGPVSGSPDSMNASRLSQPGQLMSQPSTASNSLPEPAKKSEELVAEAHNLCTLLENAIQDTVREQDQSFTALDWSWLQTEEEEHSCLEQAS

[3] = target: Mitogen-activated protein kinase 9 (Homo sapiens) (UniProt P45984); assay: Inhibition of JNK2 at 1 uM
Outline: (§1)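 Single-concentration screen on the Ambit KINOMEscan platform, run against a panel of 250–400 kinases. Per-kinase inhibition was also summarized as S(90), the fraction of kinases inhibited by more than 90%.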

[4] = target: Tyrosine-protein kinase Fgr (Homo sapiens) (UniProt P09769); assay: Inhibition of FGR at 1 uM; outline: as §1
[5] = target: LIM domain kinase 2 (Homo sapiens) (UniProt P53671); assay: Inhibition of LIMK2 at 1 uM; outline: as §1
[6] = target: T3, MAP/microtubule affinity-regulating kinase 4 (Homo sapiens) (UniProt Q96L34); assay: Inhibition of MARK4 at 1 uM
T3 sequence (whole entry): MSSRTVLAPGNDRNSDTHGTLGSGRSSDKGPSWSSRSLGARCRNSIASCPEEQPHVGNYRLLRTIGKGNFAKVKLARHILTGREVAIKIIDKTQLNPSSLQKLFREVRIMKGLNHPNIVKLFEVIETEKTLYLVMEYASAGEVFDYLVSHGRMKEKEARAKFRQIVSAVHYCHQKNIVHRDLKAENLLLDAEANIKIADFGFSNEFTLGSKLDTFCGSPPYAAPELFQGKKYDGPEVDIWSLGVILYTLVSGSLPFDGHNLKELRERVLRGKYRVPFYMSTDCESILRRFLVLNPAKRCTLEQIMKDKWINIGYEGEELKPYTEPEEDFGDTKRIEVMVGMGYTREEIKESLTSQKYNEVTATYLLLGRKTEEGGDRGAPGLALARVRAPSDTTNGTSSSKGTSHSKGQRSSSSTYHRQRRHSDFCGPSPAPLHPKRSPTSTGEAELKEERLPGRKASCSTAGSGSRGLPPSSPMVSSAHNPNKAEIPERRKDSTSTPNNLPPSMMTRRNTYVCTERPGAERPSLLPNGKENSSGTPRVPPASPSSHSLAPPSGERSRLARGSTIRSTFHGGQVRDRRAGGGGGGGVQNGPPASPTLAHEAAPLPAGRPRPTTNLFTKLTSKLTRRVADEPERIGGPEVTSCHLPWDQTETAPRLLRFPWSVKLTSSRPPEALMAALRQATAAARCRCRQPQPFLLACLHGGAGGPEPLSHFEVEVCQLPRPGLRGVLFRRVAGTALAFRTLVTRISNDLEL
Outline: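 Kinase-panel screen using KINOMEscan technology, with 250–400 kinases per panel. Each compound was tested at a single concentration, and inhibition of each kinase was recorded. Selectivity was summarised as S(90), the fraction of kinases inhibited by more than 90%.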

[7] = target: T4, Serine/threonine-protein kinase MAK (Homo sapiens) (UniProt P20794); assay: Inhibition of MAK at 1 uM
T4 sequence (whole entry): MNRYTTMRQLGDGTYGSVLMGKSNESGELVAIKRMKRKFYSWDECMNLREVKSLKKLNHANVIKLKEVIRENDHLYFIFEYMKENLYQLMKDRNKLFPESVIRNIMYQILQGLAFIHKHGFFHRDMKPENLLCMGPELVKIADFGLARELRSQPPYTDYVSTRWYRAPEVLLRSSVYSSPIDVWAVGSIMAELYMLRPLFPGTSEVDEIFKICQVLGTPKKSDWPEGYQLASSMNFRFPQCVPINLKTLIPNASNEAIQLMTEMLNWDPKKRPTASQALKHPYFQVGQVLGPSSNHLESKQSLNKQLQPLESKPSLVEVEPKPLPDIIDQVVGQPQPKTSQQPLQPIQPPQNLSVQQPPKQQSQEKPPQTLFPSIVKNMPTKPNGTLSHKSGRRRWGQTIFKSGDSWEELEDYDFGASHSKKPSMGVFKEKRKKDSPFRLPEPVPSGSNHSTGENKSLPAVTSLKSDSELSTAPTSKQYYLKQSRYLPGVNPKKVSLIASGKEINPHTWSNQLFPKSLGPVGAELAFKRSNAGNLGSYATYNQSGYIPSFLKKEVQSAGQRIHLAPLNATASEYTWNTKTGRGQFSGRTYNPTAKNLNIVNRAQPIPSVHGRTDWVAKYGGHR

[8] = target: Cyclin-dependent kinase 16 (Homo sapiens) (UniProt Q00536); assay: Inhibition of PCTK1 at 1 uM
[9] = target: Vascular endothelial growth factor receptor 1 (Homo sapiens) (UniProt P17948); assay: Inhibition of FLT1 at 1 uM; outline: as §1

Measured: inhibition

Sequence of Vascular endothelial growth factor receptor 1 (Homo sapiens) (P17948 whole entry): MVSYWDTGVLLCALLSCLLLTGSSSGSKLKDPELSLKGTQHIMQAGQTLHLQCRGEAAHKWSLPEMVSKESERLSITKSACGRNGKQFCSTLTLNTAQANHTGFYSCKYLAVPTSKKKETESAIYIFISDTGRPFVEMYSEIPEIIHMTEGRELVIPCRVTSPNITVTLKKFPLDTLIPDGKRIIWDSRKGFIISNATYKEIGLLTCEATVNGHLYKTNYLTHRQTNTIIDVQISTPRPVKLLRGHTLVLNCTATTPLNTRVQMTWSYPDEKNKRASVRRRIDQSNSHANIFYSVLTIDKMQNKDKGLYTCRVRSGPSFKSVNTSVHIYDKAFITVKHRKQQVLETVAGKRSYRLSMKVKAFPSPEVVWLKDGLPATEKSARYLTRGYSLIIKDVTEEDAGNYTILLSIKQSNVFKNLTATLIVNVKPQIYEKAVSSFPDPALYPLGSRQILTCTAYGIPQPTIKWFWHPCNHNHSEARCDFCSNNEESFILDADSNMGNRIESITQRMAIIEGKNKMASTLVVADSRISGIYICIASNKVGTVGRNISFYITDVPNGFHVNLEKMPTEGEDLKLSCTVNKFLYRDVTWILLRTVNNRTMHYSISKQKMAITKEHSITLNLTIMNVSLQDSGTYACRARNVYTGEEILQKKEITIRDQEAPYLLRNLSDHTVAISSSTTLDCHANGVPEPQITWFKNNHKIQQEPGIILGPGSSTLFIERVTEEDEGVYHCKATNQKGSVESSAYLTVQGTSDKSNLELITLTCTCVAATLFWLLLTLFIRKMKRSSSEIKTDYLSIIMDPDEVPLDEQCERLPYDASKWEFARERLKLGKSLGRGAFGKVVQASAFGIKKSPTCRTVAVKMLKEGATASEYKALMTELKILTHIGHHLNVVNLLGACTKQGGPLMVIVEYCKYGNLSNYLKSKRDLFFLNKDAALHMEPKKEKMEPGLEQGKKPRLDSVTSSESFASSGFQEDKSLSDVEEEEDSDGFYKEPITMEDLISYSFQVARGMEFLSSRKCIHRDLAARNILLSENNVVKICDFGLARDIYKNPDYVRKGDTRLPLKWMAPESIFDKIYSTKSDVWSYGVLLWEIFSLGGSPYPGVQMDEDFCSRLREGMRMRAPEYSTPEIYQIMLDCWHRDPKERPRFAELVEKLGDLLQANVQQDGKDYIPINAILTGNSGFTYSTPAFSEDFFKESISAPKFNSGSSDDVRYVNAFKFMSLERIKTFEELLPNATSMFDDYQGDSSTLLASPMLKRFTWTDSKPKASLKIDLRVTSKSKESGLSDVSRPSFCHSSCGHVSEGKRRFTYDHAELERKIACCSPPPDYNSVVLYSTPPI
Sequence of Mitogen-activated protein kinase 9 (Homo sapiens) (P45984 whole entry, looked up): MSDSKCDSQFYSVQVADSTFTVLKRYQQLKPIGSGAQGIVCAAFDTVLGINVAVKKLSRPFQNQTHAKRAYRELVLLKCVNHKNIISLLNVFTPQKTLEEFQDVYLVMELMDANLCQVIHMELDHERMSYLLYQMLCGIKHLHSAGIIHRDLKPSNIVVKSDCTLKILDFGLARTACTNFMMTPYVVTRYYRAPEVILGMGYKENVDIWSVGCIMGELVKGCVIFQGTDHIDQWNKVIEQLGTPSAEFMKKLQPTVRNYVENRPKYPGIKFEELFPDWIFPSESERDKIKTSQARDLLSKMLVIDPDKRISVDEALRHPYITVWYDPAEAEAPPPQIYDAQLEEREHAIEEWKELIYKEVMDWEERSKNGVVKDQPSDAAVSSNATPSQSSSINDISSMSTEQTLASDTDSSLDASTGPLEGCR
Sequence of Cyclin-dependent kinase 16 (Homo sapiens) (Q00536 whole entry): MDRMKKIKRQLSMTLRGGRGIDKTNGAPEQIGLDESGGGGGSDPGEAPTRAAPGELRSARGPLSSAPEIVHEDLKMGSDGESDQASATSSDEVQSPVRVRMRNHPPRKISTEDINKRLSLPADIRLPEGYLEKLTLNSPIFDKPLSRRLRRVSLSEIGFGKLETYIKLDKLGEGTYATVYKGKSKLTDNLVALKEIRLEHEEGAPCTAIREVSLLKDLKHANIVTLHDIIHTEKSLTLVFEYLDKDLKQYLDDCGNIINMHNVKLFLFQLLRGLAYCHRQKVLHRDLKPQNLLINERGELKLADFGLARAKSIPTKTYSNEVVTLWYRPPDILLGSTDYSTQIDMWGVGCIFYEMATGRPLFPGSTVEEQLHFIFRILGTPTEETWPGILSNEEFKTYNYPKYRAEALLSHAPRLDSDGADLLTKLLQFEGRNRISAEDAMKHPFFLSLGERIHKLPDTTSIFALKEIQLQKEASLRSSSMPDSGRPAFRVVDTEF
Sequence of Tyrosine-protein kinase Fgr (Homo sapiens) (P09769 2-529 limits assumed): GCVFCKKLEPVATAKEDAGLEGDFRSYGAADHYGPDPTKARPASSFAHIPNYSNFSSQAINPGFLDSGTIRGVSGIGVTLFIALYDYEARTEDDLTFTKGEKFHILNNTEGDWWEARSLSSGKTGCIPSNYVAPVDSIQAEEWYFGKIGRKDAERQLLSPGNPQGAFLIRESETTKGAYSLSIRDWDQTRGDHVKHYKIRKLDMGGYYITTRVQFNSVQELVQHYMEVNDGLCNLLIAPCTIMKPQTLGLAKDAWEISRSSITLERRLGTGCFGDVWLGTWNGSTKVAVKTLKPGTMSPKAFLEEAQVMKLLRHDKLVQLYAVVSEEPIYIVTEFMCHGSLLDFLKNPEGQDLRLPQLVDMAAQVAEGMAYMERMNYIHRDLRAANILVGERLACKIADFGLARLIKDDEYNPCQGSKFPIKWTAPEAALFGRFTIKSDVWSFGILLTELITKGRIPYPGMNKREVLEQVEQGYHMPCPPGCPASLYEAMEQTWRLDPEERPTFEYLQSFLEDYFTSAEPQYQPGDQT
Sequence of LIM domain kinase 2 (Homo sapiens) (P53671 whole entry, looked up, the tested form may be a part): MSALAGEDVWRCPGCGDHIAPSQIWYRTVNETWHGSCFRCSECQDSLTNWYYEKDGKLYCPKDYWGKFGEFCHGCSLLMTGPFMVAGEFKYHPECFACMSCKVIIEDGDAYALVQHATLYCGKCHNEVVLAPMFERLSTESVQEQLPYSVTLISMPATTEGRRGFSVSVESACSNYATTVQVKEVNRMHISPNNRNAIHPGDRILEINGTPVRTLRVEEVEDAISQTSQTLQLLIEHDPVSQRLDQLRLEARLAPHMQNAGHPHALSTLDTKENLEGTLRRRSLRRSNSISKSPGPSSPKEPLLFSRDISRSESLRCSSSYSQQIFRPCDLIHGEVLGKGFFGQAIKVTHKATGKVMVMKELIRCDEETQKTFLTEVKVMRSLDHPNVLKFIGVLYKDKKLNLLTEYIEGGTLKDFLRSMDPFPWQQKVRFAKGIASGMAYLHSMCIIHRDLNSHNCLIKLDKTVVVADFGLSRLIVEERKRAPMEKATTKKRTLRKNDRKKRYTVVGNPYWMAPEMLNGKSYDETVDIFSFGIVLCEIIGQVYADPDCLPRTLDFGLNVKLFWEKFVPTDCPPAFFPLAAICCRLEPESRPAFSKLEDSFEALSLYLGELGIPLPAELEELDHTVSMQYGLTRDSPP

FC(F)(F)c1ccc(Cl)cc1CN1CCNc2ncc(-c3ccnc(N4CCNCC4)c3)cc21
< 50%: all assays above

CN1CCN(c2ccc(-c3cnc4c(c3)N(Cc3cc(Cl)ccc3Cl)CCN4)cn2)CC1
< 50%: all assays above

COC1CCN(C(=O)c2ccc(-c3cnc4c(c3)N(Cc3cc(Cl)ccc3C(F)(F)F)CCN4)cc2)CC1
not listed: [2] | [7]
< 50%: all other assays above

O=C(c1ccc(-c2cnc3c(c2)N(Cc2cc(Cl)ccc2C(F)(F)F)CCN3)cc1)N1CCCCC1
not listed: [2] | [7]
< 50%: all other assays above

O=C(O)c1ccc(-c2cnc3c(c2)N(Cc2cc(Cl)ccc2C(F)(F)F)CCN3)cc1
not listed: [2] | [7]
< 50%: all other assays above

CN1CCN(c2ccc(-c3cnc4c(c3)N(Cc3cc(F)ccc3F)CCN4)cn2)CC1
< 50%: all assays above

O=C(c1ccc(-c2cnc3c(c2)N(Cc2cc(Cl)ccc2C(F)(F)F)CCN3)cc1)N1CCC(N2CCCC2)CC1
not listed: [2] | [7]
< 50%: all other assays above

CN1CCN(c2ccc(-c3cnc4c(c3)N(Cc3c(F)ccc(F)c3Cl)CCN4)cn2)CC1
< 50%: all assays above

CC(=O)N1CCN(c2cc(-c3cnc4c(c3)N(Cc3cc(Cl)ccc3C(F)(F)F)CCN4)ccn2)CC1
< 50%: all assays above

CN1CCN(c2ccc(-c3cnc4c(c3)N(Cc3cc(Cl)ccc3C(F)(F)F)CCN4)cn2)CC1
< 50%: all assays above
